Experimental data as given in ChEMBL document CHEMBL1128606, “Nucleosides and nucleotides. 141. Chemical stability of a new antitumor nucleoside, 2'-C-cyano-2'-deoxy-1-beta-D-arabino-pentofuranosylcytosine in alkaline medium: formation of 2'-C-cyano-2'-deoxy-1-beta-D-ribo-pentofuranosylcytosine and its antitumor activity” (J Med Chem, 1995).
One block for each compound: values may come before it.

What was measured:
MKN-74 [1] = assay: In Vitro cell growth inhibitory activity of CNDAC Stomach Carcinoma MKN-74 (1*10e3) cell lines on 20-min exposure; format: functional, cell-based, Homo sapiens
Outline: (§1)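 MTT assay. Cells seeded (WiDr 5×10^2, SBC-5 2.5×10^2, MKN-74 1×10^3 per well), 24 h preincubation at 37 °C, 5% CO2. Graded drug concentrations added in tetraplicate for 20 min or 48 h, then washed three times with medium and cultured to 6 days from drug addition. MTT 1 mg/mL for 4 h, DMSO solubilization, A540. IC50 read graphically from dose-response curve.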

[2] = Kinetic parameter of epimerization in Tris.HCl buffer at a pH 9.0 (or )in RMPI 1640 cell culture medium containing 10%FCS; format: ADME, cell-based; conditions: rmpi 1640, pH 9
Outline: (§2)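 Starting nucleoside (3 mg, 0.012 mmol) in 1 mL Tris-HCl (pH 7.5–10.3; 10 mM unless salt varied to 0.01–1 M at pH 9.0) or RPMI 1640 with 10% FCS, 37 °C. Timed samples analyzed by C-18 HPLC, 2.5% aqueous MeOH, 254 nm; peak areas corrected by ε. Rate constants k12, k21, k13, k23 obtained by nonlinear least-squares fit to compartment model; t1/2 reported.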

[3] = Degradation of CNDAC at 10 pH in Tris-degrees C; format: ADME; conditions: Tris buffer, pH 10; outline: as §2
[4] = Kinetic parameter of epimerization in Tris.HCl buffer at a pH 8.0 (or )in RMPI 1640 cell culture medium containing 10%FCS; format: ADME, cell-based; conditions: rmpi 1640, pH 8; outline: as §2
WiDr [5] = assay: In Vitro cell growth inhibitory activity of CNDAC against Human Colon Carcinoma WiDr 5*10e2 cells on 20- min exposure; format: functional, cell-based; outline: as §1
[6] = Degradation of CNDAC at 0.01 M concentration in Tris-degrees C; format: ADME; conditions: Tris buffer; outline: as §2
Mus musculus [7] = assay: In vivo antileukemic activity of CNDAC against P388 mouse leukemic cells by ip administration of dose 200 (mg/kg/day); format: functional
Outline: (§3)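 Female CDF1 mice, 6 weeks old (n = 6), implanted ip with 1×10^6 viable P388 cells maintained by weekly ip passage in DBA/2 mice. Drug in saline (0.1 mL/10 g body weight) given ip on days 1–5. T/C is treated vs untreated median survival time. Weight change is day 7 minus day 1 average.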

[8] = Degradation of CNDAC at 7.5 pH in Tris-degrees C; format: ADME; conditions: Tris buffer, pH 7.5; outline: as §2
[9] = Kinetic parameter of epimerization at a salt concentration (0.01 M) of in Tris.HCl buffer(pH 9.0) and 37 degree C (or )in RMPI 1640 cell culture medium containing 10%FCS; format: ADME, cell-based; conditions: rmpi 1640, pH 9; outline: as §2
SBC-5 [10] = assay: In Vitro cell growth inhibitory activity of CNDAC against Small Cell Lung Carcinoma-5 (2.5*10e2) cells on 20-min exposure; format: functional, cell-based; conditions: Homo sapiens, SBC-5, 20 min; outline: as §1
[11] = Kinetic parameter of epimerization at a salt concentration (1 M) of in Tris.HCl buffer(pH 9.0) and 37 degree C (or )in RMPI 1640 cell culture medium containing 10%FCS; format: ADME, cell-based; conditions: rmpi 1640, pH 9; outline: as §2
[12] = Degradation of CNDAC at 1 M concentration in Tris-degrees C; format: ADME; conditions: Tris buffer; outline: as §2
SBC-5 [13] = assay: In Vitro cell growth inhibitory activity of CNDAC against Small Cell Lung Carcinoma-5 (2.5*10e2) cells on 48-h exposure; format: functional, cell-based, Homo sapiens; outline: as §1
[14] = Degradation of CNDAC at 9 pH in Tris-degrees C; format: ADME; conditions: Tris buffer, pH 9; outline: as §2
[15] = Kinetic parameter of epimerization in Tris.HCl buffer at a pH 9.6 (or )in RMPI 1640 cell culture medium containing 10%FCS; format: ADME, cell-based; conditions: rmpi 1640, pH 9.6; outline: as §2
[16] = Kinetic parameter of epimerization in Tris.HCl buffer at a pH 10.0 (or )in RMPI 1640 cell culture medium containing 10%FCS; format: ADME, cell-based; conditions: rmpi 1640, pH 10; outline: as §2
[17] = Kinetic parameter of epimerization in Tris.HCl buffer at a pH 7.5 (or )in RMPI 1640 cell culture medium containing 10%FCS; format: ADME, cell-based; conditions: rmpi 1640, pH 7.5; outline: as §2
[18] = Degradation of CNDAC at 9.6 pH in Tris-degrees C; format: ADME; conditions: Tris buffer, pH 9.6; outline: as §2
Mus musculus [19] = assay: In vivo antileukemic activity of CNDAC against P388 mouse leukemic cells by ip administration of dose 50 (mg/kg/day); format: functional; outline: as §3
[20] = Kinetic parameter of epimerization at a salt concentration (0.1 M) of in Tris.HCl buffer(pH 9.0) and 37 degree C (or )in RMPI 1640 cell culture medium containing 10%FCS; format: ADME, cell-based; conditions: rmpi 1640, pH 9; outline: as §2
Mus musculus [21] = assay: In vivo antileukemic activity of CNDAC against P388 mouse leukemic cells by ip administration of dose 25 (mg/kg/day); format: functional; outline: as §3
Mus musculus [22] = assay: In vivo antileukemic activity of CNDAC against P388 mouse leukemic cells by ip administration of dose 100 (mg/kg/day); format: functional; outline: as §3
WiDr [23] = assay: In Vitro cell growth inhibitory activity of CNDAC against Human Colon Carcinoma WiDr 5*10e2 cells on 48-h exposure; format: functional, cell-based; outline: as §1
[24] = Kinetic parameter of epimerization in Tris.HCl buffer at a pH 10.0(or )in RMPI 1640 cell culture medium containing 10%FCS; format: ADME, cell-based; conditions: rmpi 1640, pH 10; outline: as §2
[25] = Degradation of CNDAC at 8 pH in Tris-degrees C; format: ADME; conditions: Tris buffer, pH 8; outline: as §2
[26] = Degradation of CNDAC at 0.1 M concentration in Tris-degrees C; format: ADME; conditions: Tris buffer; outline: as §2
MKN-74 [27] = assay: In Vitro cell growth inhibitory activity of CNDAC Stomach Carcinoma MKN-74 (1*10e3) cell lines on 48-h exposure; format: functional, cell-based, Homo sapiens; outline: as §1

IC50 (MKN-74 [1]): 24.9 µM
K12 [2]: 0.88 h⁻¹
K13+K23 [2]: 0.09 h⁻¹
K21 [2]: 0.6 h⁻¹
half-life [3]: 8.4 min
K12 [4]: 0.22 h⁻¹
K13+K23 [4]: 0.02 h⁻¹
K21 [4]: 0.14 h⁻¹
half-life [6]: 60 min
half-life [8]: 2280 min
K12 [9]: 0.88 h⁻¹
K13+K23 [9]: 0.09 h⁻¹
K21 [9]: 0.6 h⁻¹
K12 [11]: 2.31 h⁻¹
K13+K23 [11]: 0.3 h⁻¹
K21 [11]: 1.35 h⁻¹
half-life [12]: 21 min
half-life [14]: 60 min
K12 [15]: 2.14 h⁻¹
K13+K23 [15]: 0.26 h⁻¹
K21 [15]: 1.41 h⁻¹
K12 [16]: 6.18 h⁻¹
K13+K23 [16]: 0.69 h⁻¹
K12 [17]: 0.062 h⁻¹
K13+K23 [17]: 0.009 h⁻¹
K21 [17]: 0.037 h⁻¹
half-life [18]: 27 min
K12 [20]: 1.88 h⁻¹
K13+K23 [20]: 0.19 h⁻¹
K21 [20]: 1.16 h⁻¹
K21 [24]: 4.07 h⁻¹
half-life [25]: 240 min
half-life [26]: 30 min
IC50 (MKN-74 [27]; Homo sapiens, MKN-74, 48 h): 150 nM
Compound: N#C[C@H]1[C@H](O)[C@@H](CO)O[C@H]1n1ccc(N)nc1=O (stereo in doubt; form 1) [TAS-109]
IC50 (WiDr [5]): 16.5 µM
T/C (Mus musculus [7]): 333%
IC50 (SBC-5 [10]): 7.14 µM
IC50 (SBC-5 [13]; Homo sapiens, SBC-5, 48 h): 222 nM
T/C (Mus musculus [19]): 300%
T/C (Mus musculus [21]): 300%
Weight change (Mus musculus [21]): 0.3 g
T/C (Mus musculus [22]): 311%
IC50 (WiDr [23]; Homo sapiens, WiDr, 48 h): 157 nM

IC50 (MKN-74 [1]): 265 µM
IC50 (MKN-74 [27]; mkn-74): 206 nM
Compound: N#C[C@H]1[C@H](O)[C@@H](CO)O[C@H]1n1ccc(N)nc1=O (stereo in doubt; form 2) [TAS-109]
IC50 (WiDr [5]): 16.5 µM
T/C (Mus musculus [7]): 203%
Weight change (Mus musculus [7]): 0.9 g
IC50 (SBC-5 [10]): 7.14 µM
IC50 (SBC-5 [13]; sbc-5): 367 nM
T/C (Mus musculus [19]): 164%
Weight change (Mus musculus [19]): 0.9 g
T/C (Mus musculus [21]): 138%
Weight change (Mus musculus [21]): 1.6 g
T/C (Mus musculus [22]): 180%
Weight change (Mus musculus [22]): 0.7 g
IC50 (WiDr [23]; widr): 306 nM
